Test results taken from ChEMBL document CHEMBL3792365, “Dioxol and dihydrodioxin analogs of 2- and 3-phenylacetonitriles as potent anti-cancer agents with nanomolar activity against a variety of human cancer cells” (2016).

How the values were obtained:
Assay type in all cases: functional
[1] = system: U-251; test: Growth inhibition of human U251 cells at 10 uM after 48 hrs by sulforhodamine B assay; conditions: U-251, 48 h, values are per cent of control
[2] = Growth inhibition of human LOXIMVI cells at 10 uM after 48 hrs by sulforhodamine B assay; conditions: LOX IMVI, values are per cent of control
[3] = system: Malme-3M; test: Growth inhibition of human MALME-3M cells at 10 uM after 48 hrs by sulforhodamine B assay; conditions: values are per cent of control
[4] = Growth inhibition of human UACC257 cells at 10 uM after 48 hrs by sulforhodamine B assay; conditions: UACC-257, 48 h, values are per cent of control
[5] = Growth inhibition of human OVCAR5 cells at 10 uM after 48 hrs by sulforhodamine B assay; conditions: OVCAR-5, 48 h, values are per cent of control
[6] = Growth inhibition of human OVCAR8 cells at 10 uM after 48 hrs by sulforhodamine B assay; conditions: OVCAR-8, 48 h, values are per cent of control
[7] = system: A498; test: Growth inhibition of human A498 cells at 10 uM after 48 hrs by sulforhodamine B assay; conditions: A498, 48 h, values are per cent of control
[8] = Growth inhibition of human UO31 cells at 10 uM after 48 hrs by sulforhodamine B assay; conditions: UO-31, 48 h, values are per cent of control
[9] = Growth inhibition of human PC3 cells at 10 uM after 48 hrs by sulforhodamine B assay; conditions: PC-3, 48 h, values are per cent of control
[10] = system: MCF7; test: Growth inhibition of human MCF7 cells at 10 uM after 48 hrs by sulforhodamine B assay; conditions: MCF7, 48 h, values are per cent of control
[11] = Growth inhibition of human Hs 578T cells at 10 uM after 48 hrs by sulforhodamine B assay; conditions: values are per cent of control
[12] = system: CCRF-CEM; test: Growth inhibition of human CCRF-CEM cells after 48 hrs by sulforhodamine B assay
Outline: (§1)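 Five-dose testing against a 60-line human tumor cell panel. GI50 is the drug concentration giving a 50% reduction in net protein increase relative to untreated control cells.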

[13] = Growth inhibition of human HL-60(TB) cells after 48 hrs by sulforhodamine B assay; conditions: HL-60, 48 h
Outline: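 Five-dose study across the 60-cell human tumour panel. GI50 is the drug concentration giving a 50% reduction in net protein increase relative to control cells.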

[14] = Growth inhibition of human MOLT4 cells after 48 hrs by sulforhodamine B assay; conditions: MOLT-4, 48 h
Outline: (§2)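 Five-dose concentration series run across a panel of 60 human tumour cell lines. GI50 is taken as the drug concentration giving a 50% reduction in net protein increase relative to untreated control cells.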

[15] = Growth inhibition of human HOP62 cells after 48 hrs by sulforhodamine B assay; conditions: HOP-62, 48 h; outline: as §1
[16] = Growth inhibition of human HOP92 cells after 48 hrs by sulforhodamine B assay; conditions: HOP-92, 48 h; outline: as §1
[17] = system: NCI-H23; test: Growth inhibition of human NCI-H23 cells after 48 hrs by sulforhodamine B assay; conditions: NCI-H23, 48 h; outline: as §2
[18] = system: NCI-H522; test: Growth inhibition of human NCI-H522 cells after 48 hrs by sulforhodamine B assay; conditions: NCI-H522, 48 h; outline: as §2
[19] = Growth inhibition of human HCC2998 cells after 48 hrs by sulforhodamine B assay; conditions: HCC 2998, 48 h; outline: as §1
[20] = Growth inhibition of human HCT116 cells after 48 hrs by sulforhodamine B assay; conditions: HCT-116, 48 h; outline: as §1
[21] = Growth inhibition of human HCT15 cells after 48 hrs by sulforhodamine B assay; conditions: HCT-15, 48 h; outline: as §1
[22] = system: KM12; test: Growth inhibition of human KM12 cells after 48 hrs by sulforhodamine B assay; conditions: KM12, 48 h; outline: as §1
[23] = Growth inhibition of human SF268 cells after 48 hrs by sulforhodamine B assay; conditions: SF-268, 48 h; outline: as §2
[24] = Growth inhibition of human SF295 cells after 48 hrs by sulforhodamine B assay; conditions: SF-295, 48 h; outline: as §2
[25] = system: U-251; test: Growth inhibition of human U251 cells after 48 hrs by sulforhodamine B assay; conditions: U-251, 48 h; outline: as §2
[26] = Growth inhibition of human IGROV1 cells after 48 hrs by sulforhodamine B assay; conditions: IGROV-1, 48 h; outline: as §1
[27] = Growth inhibition of human OVCAR3 cells after 48 hrs by sulforhodamine B assay; conditions: OVCAR-3, 48 h; outline: as §2
[28] = Growth inhibition of human OVCAR4 cells after 48 hrs by sulforhodamine B assay; conditions: OVCAR-4, 48 h; outline: as §2
[29] = system: 786-0; test: Growth inhibition of human 786-0 cells after 48 hrs by sulforhodamine B assay; conditions: 786-0, 48 h; outline: as §1
[30] = system: CCRF-CEM; test: Growth inhibition of human CCRF-CEM cells at 10 uM after 48 hrs by sulforhodamine B assay; conditions: values are per cent of control
[31] = Growth inhibition of human HL-60(TB) cells at 10 uM after 48 hrs by sulforhodamine B assay; conditions: HL-60, 48 h, values are per cent of control
[32] = Growth inhibition of human MOLT4 cells at 10 uM after 48 hrs by sulforhodamine B assay; conditions: MOLT-4, 48 h, values are per cent of control
[33] = Growth inhibition of human RPMI8226 cells at 10 uM after 48 hrs by sulforhodamine B assay; conditions: RPMI-8226, 48 h, values are per cent of control
[34] = Growth inhibition of human HOP92 cells at 10 uM after 48 hrs by sulforhodamine B assay; conditions: HOP-92, 48 h, values are per cent of control
[35] = system: NCI-H23; test: Growth inhibition of human NCI-H23 cells at 10 uM after 48 hrs by sulforhodamine B assay; conditions: NCI-H23, 48 h, values are per cent of control
[36] = Growth inhibition of human SF295 cells at 10 uM after 48 hrs by sulforhodamine B assay; conditions: SF-295, 48 h, values are per cent of control
[37] = Growth inhibition of human PC3 cells after 48 hrs by sulforhodamine B assay; conditions: PC-3, 48 h; outline: as §2
[38] = Growth inhibition of human DU145 cells after 48 hrs by sulforhodamine B assay; conditions: DU-145, 48 h; outline: as §1
[39] = system: MCF7; test: Growth inhibition of human MCF7 cells after 48 hrs by sulforhodamine B assay; conditions: MCF7, 48 h; outline: as §1
[40] = system: MDA-MB-231; test: Growth inhibition of human MDA-MB-231 cells after 48 hrs by sulforhodamine B assay; conditions: MDA-MB-231, 48 h; outline: as §1
[41] = system: MDA-MB-468; test: Growth inhibition of human MDA-MB-468 cells after 48 hrs by sulforhodamine B assay; conditions: MDA-MB-468, 48 h; outline: as §1

## COc1cc(/C(C#N)=C/c2ccc3c(c2)OCCO3)cc(OC)c1OC
[1]
  growth, % of control at 10 µM: 8.1%
[2]
  growth, % of control at 10 µM: 24.7%
[3]
  growth, % of control at 10 µM: 64.3%
[4]
  growth, % of control at 10 µM: 76%
[5]
  growth, % of control at 10 µM: 49.1%
[6]
  growth, % of control at 10 µM: 10.4%
[7]
  growth, % of control at 10 µM: -11%
[8]
  growth, % of control at 10 µM: 23.9%
[9]
  growth, % of control at 10 µM: 26.5%
[10]
  growth, % of control at 10 µM: 14.6%
[11]
  growth, % of control at 10 µM: 18.7%
[12]
  GI50: 210 nM
[13]
  GI50: 40 nM
[14]
  GI50: 620 nM
[15]
  GI50: 50 nM
[16]
  GI50: 120 nM
[17]
  GI50: 160 nM
[18]
  GI50: 50 nM
[19]
  GI50: 140 nM
[20]
  GI50: 30 nM
[21]
  GI50: 40 nM
[22]
  GI50: 50 nM
[23]
  GI50: 110 nM
[24]
  GI50: 20 nM
[25]
  GI50: 50 nM
[26]
  GI50: 630 nM
[27]
  GI50: 40 nM
[28]
  GI50: 260 nM
[29]
  GI50: 40 nM
[30]
  growth, % of control at 10 µM: 0.4%
[31]
  growth, % of control at 10 µM: -46.3%
[32]
  growth, % of control at 10 µM: -14.3%
[33]
  growth, % of control at 10 µM: 39.2%
[34]
  growth, % of control at 10 µM: -1.7%
[35]
  growth, % of control at 10 µM: 20.7%
[36]
  growth, % of control at 10 µM: -8%
[37]
  GI50: 60 nM
[38]
  GI50: 130 nM
[39]
  GI50: 40 nM
[40]
  GI50: 170 nM
[41]
  GI50: 30 nM
